Experiment [1] is described as follows: Cytotoxicity against human H1299 cells assessed as cell viability at 10 uM after 48 hrs by MTT assay. It counts as functional. The note with it: NCI-H1299, 48 h, read-out: Activity. The procedure, abridged: (§1)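 About 2×10³ H1299 cells per well were grown for 24 h at 37 °C in 5% CO2. Compound was dissolved in DMSO immediately before use, diluted in complete medium and left on cells for 48 h. MTT was then added for 4 h at 37 °C, followed by SDS/DMF lysis buffer for 16 h at 37 °C. Absorbance was read at 550 nm.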
A general note: Tetrazolium dyes change colour on reduction, which living cells bring about.

Experiment [2] is described as follows: Cytotoxicity against human H1299 cells assessed as cell viability at 1 uM after 48 hrs by MTT assay. The format is functional. To be noted: NCI-H1299, 48 h, read-out: Activity. The procedure, abridged: as §1
Experiment [3] concerns the target Telomerase reverse transcriptase (Homo sapiens) (UniProt O14746). The experiment in a line: Inhibition of human tert transcriptional activity assessed as SEAP activity at 100 uM after 24 hrs by SEAP reporter assay. Further details: scale not given: the % may be the effect or the level left. The procedure, abridged: (§2)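 Reporter assay for hTERT transcriptional activity using secreted alkaline phosphatase. About 2 × 10³ cells per well were grown for 24 h at 37 °C, then given fresh medium. Buffer was added to the medium: 2 M diethanolamine, 1 mM MgCl2 and 20 mM L-homoarginine. p-Nitrophenyl phosphate was added to 12 mM final. The rate of absorbance increase was read at 405 nm.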
On the technique in general: A reporter such as luciferase makes a cellular process visible.

The target is the same in experiment [4]. The experiment in a line: Inhibition of human tert transcriptional activity assessed as SEAP activity at 10 uM after 24 hrs by SEAP reporter assay. Details: scale not given: the % may be the effect or the level left. The method in brief:
as §2

The target is the same in experiment [5]. The experiment in a line: Inhibition of human tert transcriptional activity assessed as SEAP activity at 1 uM after 24 hrs by SEAP reporter assay. Details: scale not given: the % may be the effect or the level left. The method in brief: as §2
A short description of experiment [6]: Cytotoxicity against human H1299 cells assessed as cell viability at 100 uM after 48 hrs by MTT assay. The format is functional. The note with it: NCI-H1299, 48 h, read-out: Activity. The procedure, abridged: as §1

These results are taken from ChEMBL document CHEMBL3120102, “Structure-based design, synthesis and biological evaluation of novel anthra[1,2-d]imidazole-6,11-dione homologues as potential antitumor agents” (2013).

Sequence of Telomerase reverse transcriptase (Homo sapiens) (O14746 whole entry): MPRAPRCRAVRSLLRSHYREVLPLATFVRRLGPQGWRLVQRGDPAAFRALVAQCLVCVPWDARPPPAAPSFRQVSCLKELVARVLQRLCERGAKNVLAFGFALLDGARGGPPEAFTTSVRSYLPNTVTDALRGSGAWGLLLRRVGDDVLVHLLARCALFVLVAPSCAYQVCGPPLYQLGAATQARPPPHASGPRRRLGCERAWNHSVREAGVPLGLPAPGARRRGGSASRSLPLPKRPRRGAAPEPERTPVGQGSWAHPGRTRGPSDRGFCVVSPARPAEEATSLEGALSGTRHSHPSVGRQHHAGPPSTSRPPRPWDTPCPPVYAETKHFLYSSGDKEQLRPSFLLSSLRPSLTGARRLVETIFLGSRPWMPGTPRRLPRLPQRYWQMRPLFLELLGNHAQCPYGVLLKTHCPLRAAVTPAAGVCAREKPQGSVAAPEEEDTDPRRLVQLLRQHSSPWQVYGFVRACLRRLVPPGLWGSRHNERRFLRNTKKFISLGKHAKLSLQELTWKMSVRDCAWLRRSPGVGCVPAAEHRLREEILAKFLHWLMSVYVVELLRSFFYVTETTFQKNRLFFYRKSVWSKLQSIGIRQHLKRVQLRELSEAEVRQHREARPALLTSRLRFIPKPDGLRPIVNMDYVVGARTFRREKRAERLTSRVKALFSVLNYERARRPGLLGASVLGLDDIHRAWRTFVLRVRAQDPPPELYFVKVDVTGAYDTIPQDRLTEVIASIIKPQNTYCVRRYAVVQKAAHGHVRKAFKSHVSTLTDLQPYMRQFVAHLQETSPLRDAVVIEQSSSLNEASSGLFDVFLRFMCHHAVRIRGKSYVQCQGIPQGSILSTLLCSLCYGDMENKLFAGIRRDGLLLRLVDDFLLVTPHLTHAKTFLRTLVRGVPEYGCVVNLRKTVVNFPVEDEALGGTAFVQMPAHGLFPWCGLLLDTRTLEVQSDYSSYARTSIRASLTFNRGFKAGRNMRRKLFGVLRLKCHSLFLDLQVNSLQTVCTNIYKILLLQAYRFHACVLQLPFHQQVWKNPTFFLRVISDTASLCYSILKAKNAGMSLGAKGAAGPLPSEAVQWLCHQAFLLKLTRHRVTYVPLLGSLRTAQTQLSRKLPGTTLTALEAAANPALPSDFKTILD

Turning to `C=CCSc1nc2ccc3c(c2[nH]1)C(=O)c1ccccc1C3=O`, the viability at 10 µM in experiment [1] is 96%. Besides, in experiment [2], the viability at 1 µM is 100%. The figures for the Activity in experiment [3], in experiment [4] and in experiment [5] were 69%, 91% and 97%, respectively. Further, the viability at 100 µM in experiment [6] was found to be 79%.
For the molecule `COc1cccc2c1C(=O)c1c(O)c3c(c(O)c1C2=O)C[C@@](O)(C(=O)CO)C[C@@H]3O[C@H]1C[C@H](N)[C@H](O)[C@H](C)O1` [DOXORUBICIN], the viability at 10 µM in experiment [1] was determined as 0%. Moreover, the viability at 1 µM in experiment [2] is 17%. Also, the Activity is 5% in experiment [3], 14% in experiment [4] and 34% in experiment [5]. Moreover, in experiment [6], the viability at 100 µM is 0%.
`CN1CCN(C(=O)Sc2nc3ccc4c(c3[nH]2)C(=O)c2ccccc2C4=O)CC1`: in experiment [1], the viability at 10 µM stood at 120%. In addition, the viability at 1 µM in experiment [2] came to 102%. Further, the results for the Activity in experiment [3], in experiment [4] and in experiment [5] were 38%, 99% and 89%, respectively. Also, in experiment [6], the viability at 100 µM turned out to be 71%.
For the molecule `O=C1c2ccccc2C(=O)c2c1ccc1nc(SCCN3CCCCC3)[nH]c21`, in experiment [1], the viability at 10 µM turned out to be 79%. Besides, the viability at 1 µM in experiment [2] turned out to be 86%. For the same molecule, the values for the Activity in experiment [3], in experiment [4] and in experiment [5] were 14%, 100% and 111%, respectively. For the same molecule, in experiment [6], the viability at 100 µM turned out to be 30%.
`O=C1c2ccccc2C(=O)c2c1ccc1nc(SCCCCCl)[nH]c21`: the viability at 10 µM in experiment [1] was determined as 97%. Further, the viability at 1 µM in experiment [2] came to 91%. Also, the Activity in experiment [3] is 54%; in experiment [4], 96%; in experiment [5], 100%. Moreover, in experiment [6], the viability at 100 µM was 83%.
As for `O=C1c2ccccc2C(=O)c2c1ccc1nc(SCC(=O)N3CCCC3)[nH]c21`, the viability at 10 µM in experiment [1] amounted to 102%. In addition, in experiment [2], the viability at 1 µM was 89%. In addition, the Activity in experiment [3] was 64%; in experiment [4] it was 100%; in experiment [5], 100%. The viability at 100 µM in experiment [6] was 62%.
With `O=C(Sc1nc2ccc3c(c2[nH]1)C(=O)c1ccccc1C3=O)c1ccccc1[N+](=O)[O-]`, the viability at 10 µM in experiment [1] turned out to be 78%. Besides, the viability at 1 µM in experiment [2] came out at 80%. Moreover, the Activity amounted to 81% in experiment [3], 92% in experiment [4] and 98% in experiment [5]. Also, the viability at 100 µM in experiment [6] turned out to be 76%.
In the case of `O=C1c2ccccc2C(=O)c2c1ccc1nc(SCCCN3CCCCC3)[nH]c21`, the viability at 10 µM in experiment [1] came out at 70%. Also, in experiment [2], the viability at 1 µM is 71%. The results for the Activity in experiment [3], in experiment [4] and in experiment [5] were 8%, 50% and 85%, respectively. For the same molecule, the viability at 100 µM in experiment [6] turned out to be 38%.
On to `O=C(Sc1nc2ccc3c(c2[nH]1)C(=O)c1ccccc1C3=O)c1cc(C(F)(F)F)ccc1C(F)(F)F`, for which the viability at 10 µM in experiment [1] is 100%. In experiment [2], the viability at 1 µM was determined as 95%. In addition, the figures for the Activity in experiment [3], in experiment [4] and in experiment [5] were 75%, 96% and 102%, respectively. Further, in experiment [6], the viability at 100 µM is 79%.
`O=C1c2ccccc2C(=O)c2c1ccc1nc(SC(=O)N3CCCCC3)[nH]c21`: in experiment [1], the viability at 10 µM was determined as 116%. Moreover, the viability at 1 µM in experiment [2] worked out at 97%. For the same molecule, the Activity in experiment [3] stood at 81%; in experiment [4] it was 104%; in experiment [5], 98%. In experiment [6], the viability at 100 µM turned out to be 116%.
For `O=C1c2ccccc2C(=O)c2c1ccc1nc(SC(=O)N3CCOCC3)[nH]c21`, the viability at 10 µM in experiment [1] was 94%. The viability at 1 µM in experiment [2] was determined as 89%. Moreover, the figures for the Activity in experiment [3], in experiment [4] and in experiment [5] were 71%, 87% and 93%, respectively. In addition, the viability at 100 µM in experiment [6] is 90%.
Turning to `O=C(CCc1ccccc1)Sc1nc2ccc3c(c2[nH]1)C(=O)c1ccccc1C3=O`, the viability at 10 µM in experiment [1] stood at 93%. Moreover, the viability at 1 µM in experiment [2] was 95%. Further, the Activity in experiment [3] worked out at 81%; in experiment [4] it was 95%; in experiment [5], 97%. Moreover, the viability at 100 µM in experiment [6] is 69%.
Turning to `O=C1c2c(O)ccc(O)c2C(=O)c2c(NCCNCCO)ccc(NCCNCCO)c21` [MITOXANTRONE], the viability at 10 µM in experiment [1] was 0%. In addition, the viability at 1 µM in experiment [2] came out at 24%. For the same molecule, the Activity in experiment [3] worked out at 7%; in experiment [4] it was 10%; in experiment [5] it was 21%. The viability at 100 µM in experiment [6] came to 0%.
Take `C#CCSc1nc2ccc3c(c2[nH]1)C(=O)c1ccccc1C3=O`: the viability at 10 µM in experiment [1] was 96%. The viability at 1 µM in experiment [2] came out at 94%. Also, the figures for the Activity in experiment [3], in experiment [4] and in experiment [5] were 52%, 85% and 94%, respectively. Also, in experiment [6], the viability at 100 µM came out at 75%.
In the case of `O=C1c2ccccc2C(=O)c2c1ccc1nc(SCCCCCBr)[nH]c21`, in experiment [1], the viability at 10 µM stood at 82%. Moreover, the viability at 1 µM in experiment [2] amounted to 84%. Moreover, the figures for the Activity in experiment [3], in experiment [4] and in experiment [5] were 41%, 58% and 92%, respectively. Besides, the viability at 100 µM in experiment [6] worked out at 37%.
Consider `COC(=O)/C=C/CSc1nc2ccc3c(c2[nH]1)C(=O)c1ccccc1C3=O`, for which the viability at 10 µM in experiment [1] came to 75%. Besides, in experiment [2], the viability at 1 µM amounted to 98%. The Activity turned out to be 64% in experiment [3], 87% in experiment [4] and 88% in experiment [5]. The viability at 100 µM in experiment [6] turned out to be 72%.
For the molecule `CCN(CC)C(=O)CSc1nc2ccc3c(c2[nH]1)C(=O)c1ccccc1C3=O`, the viability at 10 µM in experiment [1] was 90%. Moreover, the viability at 1 µM in experiment [2] is 97%. Moreover, the figures for the Activity in experiment [3], in experiment [4] and in experiment [5] were 49%, 93% and 96%, respectively. Besides, in experiment [6], the viability at 100 µM came out at 54%.
As for `O=C1c2ccccc2C(=O)c2c1ccc1nc(SCC(=O)N3CCOCC3)[nH]c21`, the viability at 10 µM in experiment [1] turned out to be 88%. Also, in experiment [2], the viability at 1 µM worked out at 91%. The Activity came to 40% in experiment [3], 87% in experiment [4] and 103% in experiment [5]. Besides, in experiment [6], the viability at 100 µM was determined as 70%.
